pEC50, pKd: −log10 of the molar value. Bridge positions count the residues as written; N and C are the ends. Square brackets hold non-standard residues; d marks the D form. Peptide text beside a SMILES is read from it. Pen = CC(C)(S)[C@H](N)C(=O)O; Sar = CNCC(=O)O
Legend:
[1] = molecular target: Type-1 angiotensin II receptor (Bos taurus) (UniProt P25104); test: Binding affinity was determined against Angiotensin II receptor, type 1
[2] = species on record: Oryctolagus cuniculus; test: Activity of compound in contraction assays performed using isolated rabbit aorta; type: functional
Outline: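 Rings (5 mm) cut from excised aorta, cleaned of adipose tissue, hung in 5 mL organ baths of continuously oxygenated Krebs solution at 37 °C, changed every 15 min. Initial tension 2 g, readjusted until stable (about 90 min equilibration) before testing.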

Chain of Type-1 angiotensin II receptor (Bos taurus) (P25104 whole entry, looked up): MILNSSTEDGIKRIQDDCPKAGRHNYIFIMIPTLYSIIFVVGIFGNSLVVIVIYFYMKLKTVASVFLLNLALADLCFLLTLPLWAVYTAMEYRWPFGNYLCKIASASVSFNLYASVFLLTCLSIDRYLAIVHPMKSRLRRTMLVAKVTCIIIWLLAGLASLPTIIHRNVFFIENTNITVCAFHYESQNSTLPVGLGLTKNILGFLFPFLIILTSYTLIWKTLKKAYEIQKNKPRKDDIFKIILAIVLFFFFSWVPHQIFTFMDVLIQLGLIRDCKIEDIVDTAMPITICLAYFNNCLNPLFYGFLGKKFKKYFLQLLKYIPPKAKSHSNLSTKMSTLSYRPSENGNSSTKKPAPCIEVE

| pKd [1] | pEC50 [2] | Compound |
| --- | --- | --- |
| 6.12 | – | CNCC(=O)N[C@@H](CCCNC(=N)N)C(=O)N[C@H](C(=O)N[C@@H](Cc1ccc(O)cc1)C(=O)N[C@H]1CCSS[C@@H]2C[C@@H](C(=O)N[C@@H](Cc3ccccc3)C(=O)O)N(C2)C(=O)[C@H](Cc2cnc[nH]2)NC1=O)C(C)C |
| < 5.00 | – | CNCC(=O)N[C@@H](CCCN=C(N)N)C(=O)N[C@H](C(=O)N[C@H](Cc1ccc(O)cc1)C(=O)N[C@@H]1CCC(=O)N[C@@H]2C[C@H](C(=O)N[C@H](Cc3ccccc3)C(=O)O)N(C2)C(=O)[C@@H](Cc2c[nH]cn2)NC1=O)C(C)C |
| 5.64 | – | CNCC(=O)N[C@@H](CCCNC(=N)N)C(=O)N[C@H](C(=O)N[C@@H](Cc1ccc(O)cc1)C(=O)N[C@@H]1CSS[C@@H]2C[C@H](C(=O)N[C@@H](Cc3ccccc3)C(=O)O)N(C2)C(=O)[C@@H](Cc2cnc[nH]2)NC1=O)C(C)C |
| < 5.00 | – | CNCC(=O)N[C@@H](CCCNC(=N)N)C(=O)N[C@H](C(=O)N[C@@H](Cc1ccc(O)cc1)C(=O)N[C@@H]1CC(=O)N[C@@H]2C[C@H](C(=O)N[C@@H](Cc3ccccc3)C(=O)O)N(C2)C(=O)[C@@H](Cc2cnc[nH]2)NC1=O)C(C)C |
| < 5.00 | – | CNCC(=O)N[C@@H](CCCNC(=N)N)C(=O)N[C@H](C(=O)N[C@@H](Cc1ccc(O)cc1)C(=O)N[C@H]1CSS[C@@H]2C[C@@H](C(=O)N[C@@H](Cc3ccccc3)C(=O)O)N(C2)C(=O)[C@H](Cc2cnc[nH]2)NC1=O)C(C)C |
| – | 7.03 | CNCC(=O)N[C@@H](CCCN=C(N)N)C(=O)N[C@H](C(=O)N[C@H](Cc1ccc(O)cc1)C(=O)N1CCC[C@H]1C(=O)N[C@@H](Cc1c[nH]cn1)C(=O)N1CCC[C@H]1C(=O)N[C@@H](Cc1ccccc1)C(=O)O)C(C)C |
| 7.24 | – | CNCC(=O)N[C@@H](CCCNC(=N)N)C(=O)N[C@H](C(=O)N[C@H](Cc1ccc(O)cc1)C(=O)N1CCC[C@H]1C(=O)N[C@@H](Cc1cnc[nH]1)C(=O)N1CCC[C@H]1C(=O)N[C@@H](Cc1ccccc1)C(=O)O)C(C)C |
| 7.70 | 5.75 | CNCC(=O)N[C@@H](CCCNC(=N)N)C(=O)N[C@H](C(=O)N[C@@H](Cc1ccc(O)cc1)C(=O)N[C@@H]1CCSS[C@@H]2C[C@H](C(=O)N[C@@H](Cc3ccccc3)C(=O)O)N(C2)C(=O)[C@@H](Cc2cnc[nH]2)NC1=O)C(C)C |
| < 5.00 | – | CNCC(=O)N[C@@H](CCCNC(=N)N)C(=O)N[C@H](C(=O)N[C@@H](Cc1ccc(O)cc1)C(=O)N[C@H]1CSSC(C)(C)[C@@H](C(=O)N[C@@H](Cc2ccccc2)C(=O)O)NC(=O)[C@H](Cc2cnc[nH]2)NC1=O)C(C)C (H-[Sar]RVYCH[Pen]F-OH; disulfide 5-7) |
| – | 9.46 | CNCC(=O)N[C@@H](CCCN=C(N)N)C(=O)N[C@H](C(=O)N[C@@H](Cc1ccc(O)cc1)C(=O)N[C@H](C(=O)N[C@@H](Cc1c[nH]cn1)C(=O)N1CCC[C@H]1C(=O)N[C@@H](Cc1ccccc1)C(=O)O)C(C)C)C(C)C (H-[Sar]RVYVHPF-OH) |
| – | 8.34 | CC[C@H](C)[C@H](NC(=O)[C@H](Cc1ccc(O)cc1)NC(=O)[C@@H](NC(=O)[C@H](CCCNC(=N)N)NC(=O)[C@@H](N)CC(=O)O)C(C)C)C(=O)N[C@@H](Cc1cnc[nH]1)C(=O)N1CCC[C@H]1C(=O)N[C@@H](Cc1ccccc1)C(=O)O [ANGIOTENSIN II] |
